Laboratory results: ChEMBL document CHEMBL1123901, “Inhibition of delayed hypersensitivity reactions by cinnamyl 1-thioglycosides” (J Med Chem, 1987)
pIC50: −log10 of the molar value.

Experiments:
Format in all cases: functional
Cavia porcellus [1] = species: Cavia porcellus; assay: Effect on guinea pig T cell proliferation was tested by measuring the incorporation of [3H]-thymidine uptake at the concentration of 0 uM
Procedure, shortened: (§1)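 Strain 2 female guinea pigs were immunized with 100 μg OVA in CFA split over the footpads. At day 14 they received mineral oil ip, and the exudate was collected 4 days later. T cells were enriched on nylon wool. 2×10^5 cells per well were cultured with 10% irradiated (2100 rads) exudate cells, OVA (10 μg/mL) and compound, for 72 h at 37 °C in 5% CO2. [3H]thymidine (1 μCi) was added 18-24 h before harvest. Triplicate wells; mean Δcpm ± SD.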

Cavia porcellus [2] = species: Cavia porcellus; assay: Inhibitory activity against [3H]thymidine uptake by cinnamyl 1-thioglycosides in guinea pig T cell proliferation; procedure, shortened: as §1
Cavia porcellus [3] = species: Cavia porcellus; assay: Effect on guinea pig T cell proliferation was tested by measuring the incorporation of [3H]thymidine uptake at the concentration of 10 uM; procedure, shortened: as §1
Cavia porcellus [4] = species: Cavia porcellus; assay: Effect on guinea pig T cell proliferation was tested by measuring the incorporation of [3H]-thymidine uptake at the concentration of 100 uM; procedure, shortened: as §1
Cavia porcellus [5] = species: Cavia porcellus; assay: Effect on guinea pig T cell proliferation was tested by measuring the incorporation of [3H]thymidine uptake at the concentration of 1000 uM; procedure, shortened: as §1
Cavia porcellus [6] = species: Cavia porcellus; assay: Effect on guinea pig T cell proliferation was tested by measuring the incorporation of [3H]thymidine uptake at the concentration of 500 uM; procedure, shortened: as §1
Cavia porcellus [7] = species: Cavia porcellus; assay: Effect on guinea pig T cell proliferation was tested by measuring the incorporation of [3H]thymidine uptake at the concentration of 750 uM; procedure, shortened: as §1
Cavia porcellus [8] = species: Cavia porcellus; assay: Effect on guinea pig T cell proliferation was tested by measuring the incorporation of [3H]thymidine uptake at the concentration of 250 uM; procedure, shortened: as §1
Cavia porcellus [9] = species: Cavia porcellus; assay: [3H]thymidine uptake was determined by liquid scintillation spectroscopy in ovalbumin pulsed Macrophages
Procedure, shortened: (§2)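 Pretreatment protocol. Strain 2 female guinea pigs immunized with OVA in CFA (100 μg OVA; 0.1 mL/foot); mineral oil given ip at day 14, peritoneal exudate collected 4 days later. Nylon-wool-enriched T cells (PELs) and irradiated (2100 rads) exudate macrophages each incubated with sugar derivative 18 h at 37 °C, then washed. Macrophages pulsed with OVA 100 μg/mL for 1 h at 37 °C and washed. Viability adjusted by trypan blue; populations mixed and cultured 72 h at 37 °C. [3H]thymidine (1 μCi) added 18-24 h before harvest; read by liquid scintillation as mean Δcpm ×10^-3.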

Cavia porcellus [10] = species: Cavia porcellus; assay: [3H]thymidine uptake was determined by liquid scintillation spectroscopy in compound 4 pretreated OVA pulsed Macrophages plus OVA (10 ug/mL)
Procedure, shortened: (§3)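 Guinea pig PELs and irradiated (2100 rads) exudate macrophages were each preincubated with compound (1 mM or 500 μM, depending on agent) for 18 h at 37 °C, then washed. Macrophages were pulsed with OVA 100 μg/mL for 1 h at 37 °C and washed. Cells were viability-adjusted by trypan blue and mixed, with or without OVA 10 μg/mL. Culture ran 72 h at 37 °C with [3H]thymidine read by scintillation, as mean Δcpm × 10^-3.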

Cavia porcellus [11] = species: Cavia porcellus; assay: [3H]thymidine uptake was determined by liquid scintillation spectroscopy in compound 4 treated Macrophages pretreated with 500 uM of 4 at 37 degree C for 18 h; details: in the assay text read “1 mM” for “500 uM”; procedure, shortened: as §3
Cavia porcellus [12] = species: Cavia porcellus; assay: [3H]thymidine uptake was determined by liquid scintillation spectroscopy in 4 pretreated OVA pulsed Macrophages plus OVA (10 ug/mL) pretreated with 500 uM of 4 at 37 degree C for 18 h; details: in the assay text read “1 mM” for “500 uM”; procedure, shortened: as §3
Cavia porcellus [13] = species: Cavia porcellus; assay: [3H]thymidine uptake was determined by liquid scintillation spectroscopy in Macrophages; procedure, shortened: as §3
Cavia porcellus [14] = species: Cavia porcellus; assay: [3H]-Thymidine uptake was determined by liquid scintillation spectroscopy in Macrophages pretreated with 500 uM of 4 at 37 degree C for 18 h; details: in the assay text read “1 mM” for “500 uM”; procedure, shortened: as §3
Cavia porcellus [15] = species: Cavia porcellus; assay: [3H]-Thymidine uptake was determined by liquid scintillation spectroscopy in OVA pulsed compound 4 pretreated Macrophages pretreated with 500 uM of 4 at 37 degree C for 18 h; details: in the assay text read “1 mM” for “500 uM”; procedure, shortened: as §3
Cavia porcellus [16] = species: Cavia porcellus; assay: [3H]thymidine uptake was determined by liquid scintillation spectroscopy in compound 2 treated Macrophages; procedure, shortened: as §3
Mus musculus [17] = assay: Compound was administered intraperitoneally to mice before increase in foot-pad thickness at a dose of 10 mg/kg; details: route intraperitoneal
Procedure, shortened: (§4)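 DTH in A/J female mice (20-23 g): cyclophosphamide 200 mg/kg sc, then iv sensitization with 10^8 washed SRBC 3 days later. On day 6 after sensitization, one hind footpad challenged with 10^8 SRBC in 20 μL, the other given saline. Dosing ip or po to overnight-fasted mice 20 min before challenge. Swelling read at 24 and 48 h as antigen minus saline footpad (mm × 10), by constant-pressure caliper.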

Mus musculus [18] = assay: Compound was administered intraperitoneally to mice before increase in foot-pad thickness at a dose of 3 mg/kg; details: route intraperitoneal; procedure, shortened: as §4
Mus musculus [19] = assay: Compound was administered orally to mice before increase in foot-pad thickness at a dose of 10 mg/kg; details: route oral; procedure, shortened: as §4
Mus musculus [20] = assay: Compound was administered orally to mice before increase in foot-pad thickness at a dose of 3 mg/kg; details: route oral; procedure, shortened: as §4
Mus musculus [21] = assay: Compound was administered orally to mice before increase in foot-pad thickness at a dose of 30 mg/kg; details: route oral; procedure, shortened: as §4
Mus musculus [22] = assay: Percent reduction in mice after oral administration 10 mg/kg; procedure, shortened: as §4
Mus musculus [23] = assay: Percent reduction in mice after intraperitoneal administration 3 mg/kg; procedure, shortened: as §4
Mus musculus [24] = assay: Percent reduction in mice after intraperitoneal administration of 30 mg/kg; procedure, shortened: as §4
Mus musculus [25] = assay: Percent reduction in mice after oral administration 3 mg/kg; procedure, shortened: as §4
Mus musculus [26] = assay: Percent reduction in mice after oral administration of 30 mg/kg; procedure, shortened: as §4
Mus musculus [27] = assay: Percent reduction in mice after intraperitoneal administration 10 mg/kg; procedure, shortened: as §4
Cavia porcellus [28] = species: Cavia porcellus; assay: [3H]thymidine uptake was determined by liquid scintillation spectroscopy in ovalbumin (OVA) pulsed compound 4 treated Macrophages; procedure, shortened: as §2
Mus musculus [29] = assay: Compound was administered intraperitoneally to mice before increase in foot-pad thickness at a dose of 30 mg/kg; details: route intraperitoneal; procedure, shortened: as §4

Q: Which Activity (Cavia porcellus [1]) does the source give for `OCC1OC(SCCCc2ccccc2)C(O)C(O)C1O` (stereo unspecified) here?
A: 72.8 Δcpm x10e-3

Q: And the pIC50 (Cavia porcellus [2]; Cavia porcellus, T-cell, 72 h)?
A: 3.40

Q: What about the Activity (Cavia porcellus [3]) of the same molecule?
A: 70.3 Δcpm x10e-3

Q: What about the Activity (Cavia porcellus [4]) of the same molecule?
A: 59 Δcpm x10e-3

Q: And the Activity (Cavia porcellus [5])?
A: 0 Δcpm x10e-3

Q: What about the Activity (Cavia porcellus [6]) of the same molecule?
A: 34.2 Δcpm x10e-3

Q: And the Activity (Cavia porcellus [7])?
A: 18.5 Δcpm x 10^-3

Q: What about the Activity (Cavia porcellus [8]) of the same molecule?
A: 39.7 Δcpm x10e-3

Q: For `CC1OC(SC/C=C/c2ccccc2)C(O)C(O)C1O` (stereo in doubt; 4), which “Delta cpm x10e-3” value (Cavia porcellus [9]) is on record?
A: 141.55

Q: What about the Activity (Cavia porcellus [1]) of the same molecule?
A: 72.8 Δcpm x10e-3

Q: What about the pIC50 (Cavia porcellus [2]; t-cell) of the same molecule?
A: 3.80

Q: What about the Activity (Cavia porcellus [3]) of the same molecule?
A: 93.6 Δcpm x10e-3

Q: What about the Activity (Cavia porcellus [4]) of the same molecule?
A: 62.1 Δcpm x10e-3

Q: What about the Activity (Cavia porcellus [5]) of the same molecule?
A: 0.06 Δcpm x10e-3

Q: What about the Activity (Cavia porcellus [6]) of the same molecule?
A: 1.51 Δcpm x10e-3

Q: And the Activity (Cavia porcellus [7])?
A: 0.02 Δcpm x 10^-3

Q: And the “Delta cpm x10e-3” value (Cavia porcellus [10])?
A: 139.97

Q: What about the “Delta cpm x10e-3” value (Cavia porcellus [11]) of the same molecule?
A: 2.81

Q: What about the “Delta cpm x10e-3” value (Cavia porcellus [12]) of the same molecule?
A: 49.95

Q: What about the “Delta cpm x10e-3” value (Cavia porcellus [13]) of the same molecule?
A: 6.67

Q: And the “Delta cpm x10e-3” value (Cavia porcellus [14])?
A: 4.75

Q: What about the “Delta cpm x10e-3” value (Cavia porcellus [15]) of the same molecule?
A: 33.97

Q: And the “Delta cpm x10e-3” value (Cavia porcellus [16])?
A: 4.89

Q: What about the Activity (Mus musculus [17]) of the same molecule?
A: 2.78 mm x10

Q: And the Activity (Mus musculus [18])?
A: 4.6 mm x10

Q: And the Activity (Mus musculus [19])?
A: 0.96 mm x10

Q: And the Activity (Mus musculus [20])?
A: 0.98 mm x10

Q: What about the Activity (Mus musculus [21]) of the same molecule?
A: 0.77 mm x10

Q: And the Reduction (Mus musculus [22])?
A: 18%

Q: What about the Reduction (Mus musculus [23]) of the same molecule?
A: 13%

Q: What about the Reduction (Mus musculus [24]) of the same molecule?
A: 56%

Q: And the Reduction (Mus musculus [25])?
A: 16%

Q: And the Reduction (Mus musculus [26])?
A: 34%

Q: And the Reduction (Mus musculus [27])?
A: 47%

Q: And the “Delta cpm x10e-3” value (Cavia porcellus [28])?
A: 104.36

Q: And the Activity (Cavia porcellus [8])?
A: 5.8 Δcpm x10e-3

Q: What about the Activity (Mus musculus [29]) of the same molecule?
A: 2.34 mm x10

Q: Which results are given for `O=C(CCCCC1CCSS1)NCC1OC(SC/C=C/c2ccccc2)C(O)C(O)C1O` (stereo unspecified)?
A: Activity (Cavia porcellus [1]): 93.2 Δcpm x10e-3; Activity (Cavia porcellus [3]): 75.2 Δcpm x10e-3; Activity (Cavia porcellus [4]): 2.97 Δcpm x10e-3; Activity (Cavia porcellus [5]): 0.08 Δcpm x10e-3; Activity (Cavia porcellus [6]): 0 Δcpm x10e-3; Activity (Cavia porcellus [7]): 0 Δcpm x 10^-3; Activity (Cavia porcellus [8]): 0 Δcpm x10e-3

Q: What does the source list for `NCC1OC(SC/C=C/c2ccccc2)C(O)C(O)C1O` (stereo unspecified)?
A: Activity (Cavia porcellus [1]): 81 Δcpm x10e-3; Activity (Cavia porcellus [3]): 120 Δcpm x10e-3; Activity (Cavia porcellus [4]): 101 Δcpm x10e-3; Activity (Cavia porcellus [5]): 0.01 Δcpm x10e-3; Activity (Cavia porcellus [6]): 1.23 Δcpm x10e-3; Activity (Cavia porcellus [7]): 0.02 Δcpm x 10^-3; Activity (Cavia porcellus [8]): 71.1 Δcpm x10e-3

Q: For `CC1OC(SC/C=C/c2ccccc2)C(O)C(O)C1O` (stereo in doubt; 6), which Activity (Cavia porcellus [1]) is on record?
A: 93.5 Δcpm x10e-3

Q: What about the pIC50 (Cavia porcellus [2]; t-cell) of the same molecule?
A: 3.12

Q: And the Activity (Cavia porcellus [3])?
A: 115 Δcpm x10e-3

Q: What about the Activity (Cavia porcellus [4]) of the same molecule?
A: 101 Δcpm x10e-3

Q: What about the Activity (Cavia porcellus [5]) of the same molecule?
A: 5.97 Δcpm x10e-3

Q: And the Activity (Cavia porcellus [6])?
A: 36.4 Δcpm x10e-3

Q: What about the Activity (Cavia porcellus [7]) of the same molecule?
A: 12.8 Δcpm x 10^-3

Q: And the Activity (Cavia porcellus [8])?
A: 59.7 Δcpm x10e-3

Q: With `CCCC(=O)NCC1OC(SC/C=C/c2ccccc2)C(O)C(O)C1O` (stereo unspecified) as the molecule, how does the Activity (Cavia porcellus [1]) read?
A: 85.8 Δcpm x10e-3

Q: What about the Activity (Cavia porcellus [3]) of the same molecule?
A: 68.4 Δcpm x10e-3

Q: And the Activity (Cavia porcellus [4])?
A: 45 Δcpm x10e-3

Q: What about the Activity (Cavia porcellus [5]) of the same molecule?
A: 0.07 Δcpm x10e-3

Q: What about the Activity (Cavia porcellus [6]) of the same molecule?
A: 0 Δcpm x10e-3

Q: And the Activity (Cavia porcellus [7])?
A: 0 Δcpm x 10^-3

Q: And the Activity (Cavia porcellus [8])?
A: 1.73 Δcpm x10e-3
